{"source": "ChEMBL document CHEMBL1154802", "about": "“Antiestrogenic constituents of the Thai medicinal plants Capparis flavicans and Vitex glabrata” (2009)", "key": {"MCF7 [1]": {"system": "MCF7", "assay": "Stimulation of human MCF7 cell proliferation up to 100 uM after 96 hrs by alamar blue assay relative to estradiol", "assay_type": "functional, cell-based", "method_in_brief": "(§1)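 Compounds were given alone at 0.1, 1, 10 and 100 µM, and stimulation of proliferation was compared with estradiol at 1–100 pM. Cell proliferation assay as in an earlier report.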"}, "T47D [2]": {"system": "T47D", "assay": "Stimulation of human T47D cell proliferation up to 100 uM after 96 hrs by alamar blue assay relative to estradiol", "assay_type": "functional, cell-based", "method_in_brief": "as §1"}, "MCF7 [3]": {"system": "MCF7", "assay": "Antiestrogenic activity in human MCF7 cells assessed as drug level causing inhibition of 100 pM E2-enhanced cell proliferation to level equivalent to 50 pM E2 after 96 hrs by alamar blue assay", "assay_type": "functional", "method_in_brief": "(§2)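 Cells seeded at 1 × 10^4 per well in phenol red-free RPMI with 5% DCC-treated FBS. E2 was added from a 20 nM solution to give 100 pM and preincubated 1 h at 37 °C, 5% CO2. Compounds were then added at 0.1, 1, 10 and 100 µM for 96 h, with serially diluted tamoxifen as positive control. Antagonism was judged from cell populations. iEqE values were obtained by linear regression over four concentrations.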"}, "MCF7 [4]": {"system": "MCF7", "assay": "Antiestrogenic activity in human MCF7 cells assessed as drug level causing inhibition of 100 pM E2-enhanced cell proliferation to level equivalent to 10 pM E2 after 96 hrs by alamar blue assay", "assay_type": "functional", "method_in_brief": "as §2"}, "MCF7 [5]": {"system": "MCF7", "assay": "Antiestrogenic activity in human MCF7 cells assessed as drug level causing inhibition of 100 pM E2-enhanced cell proliferation to level equivalent to 1 pM E2 after 96 hrs by alamar blue assay", "assay_type": "functional", "method_in_brief": "as §2"}, "T47D [6]": {"system": "T47D", "assay": "Antiestrogenic activity in human T47D cells assessed as drug level causing inhibition of 100 pM E2-enhanced cell proliferation to level equivalent to 50 pM E2 after 96 hrs by alamar blue assay", "assay_type": "functional", "method_in_brief": "as §2"}, "T47D [7]": {"system": "T47D", "assay": "Antiestrogenic activity in human T47D cells assessed as drug level causing inhibition of 100 pM E2-enhanced cell proliferation to level equivalent to 10 pM E2 after 96 hrs by alamar blue assay", "assay_type": "functional", "method_in_brief": "as §2"}, "T47D [8]": {"system": "T47D", "assay": "Antiestrogenic activity in human T47D cells assessed as drug level causing inhibition of 100 pM E2-enhanced cell proliferation to level equivalent to 1 pM E2 after 96 hrs by alamar blue assay", "assay_type": "functional", "method_in_brief": "as §2"}, "MCF7 [9]": {"system": "MCF7", "assay": "Antiestrogenic activity in human MCF7 cells assessed as inhibition of E2-enhanced cell proliferation at 0.1 to 100 uM after 96 hrs by alamar blue assay", "assay_type": "functional", "method_in_brief": "as §2"}, "T47D [10]": {"system": "T47D", "assay": "Antiestrogenic activity in human T47D cells assessed as inhibition of E2-enhanced cell proliferation at 0.1 to 100 uM after 96 hrs by alamar blue assay", "assay_type": "functional", "method_in_brief": "as §2"}}, "note": "Activity calls are given as the source filed them. The calls are words filed in the database; no cut-off is given here.", "data": [{"smiles": "COc1cc(/C=C/C(=O)O[C@H]2C[C@@H]3C(C(=O)O)=CO[C@@H](O[C@@H]4O[C@H](CO)[C@@H](O)[C@H](O)[C@H]4O)[C@@H]3[C@@H]2C)ccc1O", "note": "[KHAINAOSIDE B]", "values": [{"measurement": "Activity", "setting": "MCF7 [1]", "result": "inactive"}, {"measurement": "Activity", "setting": "T47D [2]", "result": "inactive"}, {"measurement": "Activity", "setting": "MCF7 [3]", "result": "<0.1", "unit": "µM"}, {"measurement": "Activity", "setting": "MCF7 [4]", "result": "<0.1", "unit": "µM"}, {"measurement": "Activity", "setting": "MCF7 [5]", "result": ">100", "unit": "µM"}, {"measurement": "Activity", "setting": "T47D [6]", "result": "<0.1", "unit": "µM"}, {"measurement": "Activity", "setting": "T47D [7]", "result": "<0.1", "unit": "µM"}, {"measurement": "Activity", "setting": "T47D [8]", "result": ">100", "unit": "µM"}, {"measurement": "inhibition (INH)", "setting": "MCF7 [9]", "result": ">90", "unit": "%"}, {"measurement": "inhibition (INH)", "setting": "T47D [10]", "result": ">90", "unit": "%"}]}]}
